Data on two molecules can be found in paper PMC6697428 (SLAS discovery : advancing life sciences R & D, 2018).

Read-outs that look alike come from different tables or passages of the source. Some results are limits rather than exact numbers.

One series relates to human THP-1 cells. Nature of the series: q-PCR of ISG15 and ISG56 gene expression in THP-1 cells. The series is classed as cell-based. The settings on record: 1 μM compound, 1000 U/mL IFN-α, 8 h, compared to vehicle.
For a further series, the system named is ISG15 in THP-1 cells. Nature of the series: Immunoblot of IFN-α induced ISG15 protein expression. The series is classed as cell-based, human. The conditions noted are these: 24 h. (In general: Immunoblotting shows a protein as a band on a membrane.)
A further series deals with THP-1 cells. As to the kind of experiment: MTT cell viability assay. In kind it is cell-based, human. The conditions noted are these: for relative viability (MTT): 5 μM compound, overnight, relative to vehicle control (0.5% DMSO). An outline of the steps:
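THP-1 cells in 96-well plates were exposed to test compound at 5 μM for 18 h. MTT (0.5 mg/ml in assay media) was then added for 4–6 h. Cells were lysed overnight in 15% w/v SDS with 0.12% v/v 12N HCl. Absorbance was read at 570 nm against a 650 nm reference and expressed relative to vehicle (0.5% DMSO) wells.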
For orientation: Tetrazolium assays rely on reduction of a dye to a coloured formazan, in cell work by metabolically active cells.

Another series has as its system ISRE-bla THP-1 cells. As to the kind of experiment: ISRE-bla THP-1 FRET reporter assay for prolonged IFN-α induced ISRE activation. The series is classed as cell-based, human. (Reporter assays use an easily measured gene product as a stand-in for the process of interest.)
The test system of series [1] is STAT1 phosphorylation in THP-1 cells. As to the kind of experiment: Immunoblot of STAT1 phosphorylation after IFN-α. In kind it is cell-based, human. The settings on record: 1 μM compound pre-treatment 12 h, then IFN-α.
Series [2] concerns murine bone marrow derived dendritic cells. The series is classed as cell-based, mouse. The settings on record: 5 μM compound in presence of IFN-α, compared to IFN-α alone.

As a reminder, the EC50 is the concentration giving half of the maximal effect. As to `O=C(Cc1ccc(-c2ccc(OCCN3CCOCC3)cc2)cn1)NCc1ccccc1` [Compound 24, KX2–391], in the series with human THP-1 cells, the “increase in gene expression for both ISG15 and ISG56” value is given as roughly 2 fold. Besides, the “levels of IFN-α induced ISG15 protein” value in the series with ISG15 in THP-1 cells (1 μM compound with IFN-α) is given as “increased”. The “amounts of ISG15 protein without IFN-α” value in the series with ISG15 in THP-1 cells (compound alone) was “did not increase”. For the same molecule, in the series with THP-1 cells, the “relative viability (MTT)” value was “without significant toxicity”. In addition, the “% relative viability, dose response cytotoxicity” value in the series on THP-1 cells (absence of IFN-α, dose response starting with 50 μM) was greater than 75%. In addition, the “FRET ratio in the absence of exogenous interferon” value in the series on ISRE-bla THP-1 cells (no IFN-α, even at higher concentrations of the compounds) is listed as “no increase”. The EC50 in the series on ISRE-bla THP-1 cells (read-out: relative EC50 (ISRE activity), with 100 U/mL IFN, 16 h) worked out at 1640 nM. The “level of p-STAT1 after 30 minutes” value in series [1] (30 minutes) is listed as “elevated”. Further, the “level of p-STAT1 at 6 h post stimulation” value in series [1] (6 h) is on record as “minimal residual effect”. For the same molecule, the “mRNA expression of Isg56, Isg15, Ifi2712a, Irf7, Ifi16” value is listed as “significantly increased” in series [2] and “increased” in series [2] (listed as KX2–391).

As for `O=C(/C=C/c1cccc(S(=O)(=O)Nc2ccccc2)c1)NO` [Compound 26, belinostat], the “relative viability (MTT)” value is “toxic” in the series on THP-1 cells (5 µM) and “relatively toxic” with THP-1 cells (listed as Belinostat, 5 µM).
